Data published in ChEMBL document CHEMBL1944546, “Structure-activity relationships of novel alkylides: 3-O-arylalkyl clarithromycin derivatives with improved antibacterial activities” (2012).
≈ marks a conversion by molar mass, not a printed value.

What was measured:
Staphylococcus hominis = assay: Antibacterial activity against methicillin-resistant, coagulase-negative, inducible MLS-resistant Staphylococcus hominis E3 by broth microdilution method; type: functional
Method in brief: (§1)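 MIC by broth microdilution following CLSI (2010) recommendations, using clinical isolates identified by 16S rDNA sequencing and labelled by genotype and phenotype. S. aureus ATCC 29213 and S. pneumoniae ATCC 49619 were run as control strains, and azithromycin, clarithromycin and 3-OH-clarithromycin were tested as reference agents.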

Staphylococcus aureus [1] = assay: Antibacterial activity against erythromycin-susceptible Staphylococcus aureus ATCC 29213 by broth microdilution method; type: functional
Method in brief: (§2)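 MIC read by broth microdilution following CLSI (2010) guidance. The clinical isolates were identified by 16S rDNA sequencing and labelled by genotype and phenotype. S. aureus ATCC 29213 and S. pneumoniae ATCC 49619 were the control strains. Azithromycin, clarithromycin and 3-OH-clarithromycin were run as reference compounds.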

Streptococcus pneumoniae [2] = assay: Antibacterial activity against erythromycin-susceptible Streptococcus pneumoniae ATCC 49619 by broth microdilution method; type: functional; method in brief: as §2
[3] = system: Staphylococcus epidermidis; assay: Antibacterial activity against methicillin-susceptible, inducible MLS-resistant Staphylococcus epidermidis E1 by broth microdilution method; type: functional; method in brief: as §1
Staphylococcus aureus [4] = assay: Antibacterial activity against methicillin-susceptible, inducible MLS-resistant Staphylococcus aureus PU 64 by broth microdilution method; type: functional; method in brief: as §1
Staphylococcus aureus [5] = assay: Antibacterial activity against methicillin-, constitutive MLS-resistant […] by broth microdilution method; type: functional; method in brief: as §1
[6] = system: Staphylococcus haemolyticus; assay: Antibacterial activity against methicillin-resistant, coagulase-negative, constitutive MLS-resistant Staphylococcus haemolyticus PU 19 by broth microdilution method; type: functional; method in brief: as §1
Streptococcus pneumoniae [7] = assay: Antibacterial activity against penicillin-susceptible, constitutive MLS-resistant Streptococcus pneumoniae PU 27 by broth microdilution method; type: functional; method in brief: as §1
Streptococcus pyogenes [8] = assay: Antibacterial activity against constitutive MLS-resistant Streptococcus pyogenes A 2 by broth microdilution method; type: functional; method in brief: as §1
Streptococcus pyogenes [9] = assay: Antibacterial activity against erythromycin-susceptible Streptococcus pyogenes A 3 by broth microdilution method; type: functional; method in brief: as §2
Streptococcus pneumoniae [10] = assay: Antibacterial activity against efflux,penicillin-susceptible Streptococcus pneumoniae PU 09 by broth microdilution method; type: functional; method in brief: as §2
Staphylococcus aureus [11] = assay: Antibacterial activity against methicillin-, inducible MLS-resistant Staphylococcus aureus PU 32 by broth microdilution method
[12] = system: Staphylococcus epidermidis; assay: Antibacterial activity against methicillin-resistant, constitutive MLS-resistant Staphylococcus epidermidis E2 by broth microdilution method; type: functional; method in brief: as §1
Streptococcus pneumoniae [13] = assay: Antibacterial activity against penicillin-, constitutive MLS-resistant Streptococcus pneumoniae PU 11 by broth microdilution method; type: functional; method in brief: as §1
[14] = system: Streptococcus dysgalactiae; assay: Antibacterial activity against efflux, erythromycin-resistant Streptococcus dysgalactiae A 1 by broth microdilution method; type: functional; method in brief: as §1

| SMILES | MIC (Staphylococcus hominis) | MIC (Staphylococcus aureus [1]) | MIC (Streptococcus pneumoniae [2]) | MIC [3] | MIC (Staphylococcus aureus [4]) | MIC (Staphylococcus aureus [5]) | MIC [6] | MIC (Streptococcus pneumoniae [7]) | MIC (Streptococcus pyogenes [8]) | MIC (Streptococcus pyogenes [9]) | MIC (Streptococcus pneumoniae [10]) | MIC (Staphylococcus aureus [11]) | MIC [12] | MIC (Streptococcus pneumoniae [13]) | MIC [14] |
| --- | --- | --- | --- | --- | --- | --- | --- | --- | --- | --- | --- | --- | --- | --- | --- |
| CC[C@H]1OC(=O)[C@H](C)[C@@H](O[C@H]2C[C@@](C)(OC)[C@@H](O)[C@H](C)O2)[C@H](C)[C@@H](O[C@@H]2O[C@H](C)C[C@H](N(C)C)[C@H]2O)[C@](C)(O)C[C@@H](C)CN(C)[C@H](C)[C@@H](O)[C@]1(C)O [AZITHROMYCIN] | > 256 µg/mL | 1 µg/mL (≈ 1.34 µM) | 0.25 µg/mL (≈ 0.334 µM) | > 256 µg/mL | 8 µg/mL (≈ 10.7 µM) | > 256 µg/mL | > 256 µg/mL | 64 µg/mL (≈ 85.4 µM) | > 256 µg/mL | 0.125 µg/mL (≈ 0.167 µM) | 8 µg/mL (≈ 10.7 µM) | 8 µg/mL (≈ 10.7 µM) | > 256 µg/mL | > 256 µg/mL | 32 µg/mL (≈ 42.7 µM) |
| CC[C@H]1OC(=O)[C@H](C)[C@@H](O/C=C\Cc2cncnc2)[C@H](C)[C@@H](O[C@@H]2O[C@H](C)C[C@H](N(C)C)[C@H]2O)[C@](C)(OC)C[C@@H](C)/C(=N\OCc2ccccc2)[C@H](C)[C@@H](O)[C@]1(C)O |  | 32 µg/mL (≈ 39.4 µM) | 2 µg/mL (≈ 2.46 µM) |  |  |  | > 256 µg/mL | 32 µg/mL (≈ 39.4 µM) |  |  | 2 µg/mL (≈ 2.46 µM) | 4 µg/mL (≈ 4.92 µM) |  | 64 µg/mL (≈ 78.7 µM) |  |
| C=CCO[C@H]1[C@H](C)[C@@H](O[C@@H]2O[C@H](C)C[C@H](N(C)C)[C@H]2O)[C@](C)(OC)C[C@@H](C)C(=O)[C@H](C)[C@@H](O)[C@](C)(O)[C@@H](CC)OC(=O)[C@@H]1C |  | > 256 µg/mL | 32 µg/mL (≈ 50.8 µM) |  |  |  | > 256 µg/mL | 128 µg/mL (≈ 203 µM) |  |  | 64 µg/mL (≈ 102 µM) | 256 µg/mL (≈ 406 µM) |  | > 256 µg/mL |  |
| CC[C@H]1OC(=O)[C@H](C)[C@@H](OCCCc2cncnc2)[C@H](C)[C@@H](O[C@@H]2O[C@H](C)C[C@H](N(C)C)[C@H]2O)[C@](C)(OC)C[C@@H](C)/C(=N\OCc2ccccc2Cl)[C@H](C)[C@H]2OC(=O)O[C@@]21C | > 256 µg/mL | 16 µg/mL (≈ 18.3 µM) | 1 µg/mL (≈ 1.14 µM) | > 256 µg/mL | > 256 µg/mL | > 256 µg/mL | > 256 µg/mL | 32 µg/mL (≈ 36.6 µM) | 32 µg/mL (≈ 36.6 µM) | 1 µg/mL (≈ 1.14 µM) | 2 µg/mL (≈ 2.28 µM) | 16 µg/mL (≈ 18.3 µM) | > 256 µg/mL | > 256 µg/mL | 4 µg/mL (≈ 4.57 µM) |
| CC[C@H]1OC(=O)[C@H](C)[C@@H](OC/C=C/c2cncnc2)[C@H](C)[C@@H](O[C@@H]2O[C@H](C)C[C@H](N(C)C)[C@H]2O)[C@](C)(OC)C[C@@H](C)/C(=N\O)[C@H](C)[C@H]2OC(=O)O[C@@]21C | > 256 µg/mL | 8 µg/mL (≈ 10.7 µM) | 0.5 µg/mL (≈ 0.668 µM) | > 256 µg/mL | 4 µg/mL (≈ 5.34 µM) | > 256 µg/mL | > 256 µg/mL | 32 µg/mL (≈ 42.7 µM) | > 256 µg/mL | 0.125 µg/mL (≈ 0.167 µM) | 4 µg/mL (≈ 5.34 µM) | 8 µg/mL (≈ 10.7 µM) | > 256 µg/mL | > 256 µg/mL | 1 µg/mL (≈ 1.34 µM) |
| CC[C@H]1OC(=O)[C@H](C)[C@@H](OC/C=C/c2cncnc2)[C@H](C)[C@@H](O[C@@H]2O[C@H](C)C[C@H](N(C)C)[C@H]2O)[C@](C)(OC)C[C@@H](C)/C(=N\OCc2ccccc2)[C@H](C)[C@H]2OC(=O)O[C@@]21C |  | 32 µg/mL (≈ 38.1 µM) | 2 µg/mL (≈ 2.38 µM) |  |  |  | > 256 µg/mL | 64 µg/mL (≈ 76.3 µM) |  |  | 4 µg/mL (≈ 4.77 µM) | 32 µg/mL (≈ 38.1 µM) |  | 64 µg/mL (≈ 76.3 µM) |  |
| CC[C@H]1OC(=O)[C@H](C)[C@@H](OC/C=C/c2cccnc2)[C@H](C)[C@@H](O[C@@H]2O[C@H](C)C[C@H](N(C)C)[C@H]2O)[C@](C)(OC)C[C@@H](C)/C(=N\OCc2ccccc2Cl)[C@H](C)[C@H]2OC(=O)O[C@@]21C |  | 32 µg/mL (≈ 36.7 µM) | 4 µg/mL (≈ 4.58 µM) |  |  |  | 32 µg/mL (≈ 36.7 µM) | 16 µg/mL (≈ 18.3 µM) |  |  | 8 µg/mL (≈ 9.17 µM) | 32 µg/mL (≈ 36.7 µM) |  | 16 µg/mL (≈ 18.3 µM) |  |
| C=CCO[C@H]1[C@H](C)[C@@H](O[C@@H]2O[C@H](C)C[C@H](N(C)C)[C@H]2O)[C@](C)(OC)C[C@@H](C)C(=O)N[C@H](C)[C@@H](O)[C@](C)(O)[C@@H](CC)OC(=O)[C@@H]1C |  | > 256 µg/mL | > 256 µg/mL |  |  |  | > 256 µg/mL | > 256 µg/mL |  |  | > 256 µg/mL | > 256 µg/mL |  | > 256 µg/mL |  |
| CC[C@H]1OC(=O)[C@H](C)[C@@H](O[C@H]2C[C@@](C)(OC)[C@@H](O)[C@H](C)O2)[C@H](C)[C@@H](O[C@@H]2O[C@H](C)C[C@H](N(C)C)[C@H]2O)[C@](C)(OC)C[C@@H](C)C(=O)[C@H](C)[C@@H](O)[C@]1(C)O [CLARITHROMYCIN] | > 256 µg/mL | 0.25 µg/mL (≈ 0.334 µM) | 0.032 µg/mL (≈ 0.0428 µM) | > 256 µg/mL | 2 µg/mL (≈ 2.67 µM) | > 256 µg/mL | > 256 µg/mL | 1 µg/mL (≈ 1.34 µM) | > 256 µg/mL | 0.032 µg/mL (≈ 0.0428 µM) | 4 µg/mL (≈ 5.35 µM) | 1 µg/mL (≈ 1.34 µM) | > 256 µg/mL | > 256 µg/mL | 8 µg/mL (≈ 10.7 µM) |
| CC[C@H]1OC(=O)[C@H](C)[C@@H](OC/C=C/c2cncnc2)[C@H](C)[C@@H](O[C@@H]2O[C@H](C)C[C@H](N(C)C)[C@H]2O)[C@](C)(OC)C[C@@H](C)/C(=N\OCc2c(C)cc(C)cc2C)[C@H](C)[C@H]2OC(=O)O[C@@]21C | > 256 µg/mL | > 256 µg/mL | 16 µg/mL (≈ 18.2 µM) | > 256 µg/mL | > 256 µg/mL | > 256 µg/mL | > 256 µg/mL | 64 µg/mL (≈ 72.6 µM) | 32 µg/mL (≈ 36.3 µM) | 32 µg/mL (≈ 36.3 µM) | 32 µg/mL (≈ 36.3 µM) | > 256 µg/mL | > 256 µg/mL | 64 µg/mL (≈ 72.6 µM) | 32 µg/mL (≈ 36.3 µM) |
| CC[C@H]1OC(=O)[C@H](C)[C@@H](OCCCc2cccnc2)[C@H](C)[C@@H](O[C@@H]2O[C@H](C)C[C@H](N(C)C)[C@H]2O)[C@](C)(OC)C[C@@H](C)/C(=N\OCc2ccccc2Cl)[C@H](C)[C@H]2OC(=O)O[C@@]21C | > 256 µg/mL | > 256 µg/mL | 8 µg/mL (≈ 9.15 µM) | > 256 µg/mL | > 256 µg/mL | > 256 µg/mL | > 256 µg/mL | 32 µg/mL (≈ 36.6 µM) | 32 µg/mL (≈ 36.6 µM) | 8 µg/mL (≈ 9.15 µM) | 16 µg/mL (≈ 18.3 µM) | > 256 µg/mL | > 256 µg/mL | 64 µg/mL (≈ 73.2 µM) | 16 µg/mL (≈ 18.3 µM) |
| CC[C@H]1OC(=O)[C@H](C)[C@@H](OC/C=C/c2cncc3ccccc23)[C@H](C)[C@@H](O[C@@H]2O[C@H](C)C[C@H](N(C)C)[C@H]2O)[C@](C)(OC)C[C@@H](C)/C(=N\OCc2ccccc2Cl)[C@H](C)[C@H]2OC(=O)O[C@@]21C |  | 64 µg/mL (≈ 69.4 µM) | 16 µg/mL (≈ 17.3 µM) |  |  |  | 128 µg/mL (≈ 139 µM) | 32 µg/mL (≈ 34.7 µM) |  |  | 16 µg/mL (≈ 17.3 µM) | 256 µg/mL (≈ 277 µM) |  | 32 µg/mL (≈ 34.7 µM) |  |
| CC[C@H]1OC(=O)[C@H](C)[C@@H](OC/C=C/c2ccc(-n3ccnc3)cc2)[C@H](C)[C@@H](O[C@@H]2O[C@H](C)C[C@H](N(C)C)[C@H]2O)[C@](C)(OC)C[C@@H](C)/C(=N\OCc2ccccc2Cl)[C@H](C)[C@H]2OC(=O)O[C@@]21C |  | 32 µg/mL (≈ 34.1 µM) | 16 µg/mL (≈ 17.1 µM) |  |  |  | 32 µg/mL (≈ 34.1 µM) | 32 µg/mL (≈ 34.1 µM) |  |  | 16 µg/mL (≈ 17.1 µM) | 32 µg/mL (≈ 34.1 µM) |  | 32 µg/mL (≈ 34.1 µM) |  |
